Compound activity deposited in PubChem by several laboratories.
A selection: hits, their analogues and other compounds. The true share with any hit is near 12%.
KCC2 mod: modulates chloride dependent transport by human KCC2; Q9H2X9; KCC2 cells, thallium flux FluoZin-2 fluorescence; B-score of Tl+ flux slope (higher = more flux/activation; lower = inhibition) at 10 µM; 2.2% of 190,000 active; AID 1456;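 active = thallium flux slope and its plate-corrected score both differing from the plate sample mean at a set confidence after two filtering rounds, in either direction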;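 also: slope of fluorescence scaled to starting intensity during 10 to 20 s after thallium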
Diaph act CS: activates diaphorase or chemically reduces, flagging diaphorase assay artifacts. activation factor at 20 µM. AID 1229. Diaphorase/resazurin coupled assay, resorufin fluorescence, 16 min; hits give high values; 1 = vehicle wells, 0 = NADH-free wells. 0.005% of 190,000 active;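 active = diaphorase activity raised at least twofold by the compound at 20 µM; inactive = activation factor below 2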
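Test system: Clostridium kluyveri diaphorase, purified enzyme; input: enzyme 0.07 U/mL final; buffer or medium: 50 mM HEPES pH 7.4 with 4.542 mM MgCl2, 0.005% Tween 20; also added: 0.114 mM NADH and 0.1 mM resazurin, final amounts; schedule: 16 min enzyme reaction, ambient temperature; technique: fluorescence of resorufin, 544 nm excitation, 590 nm emission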
L major viab: inhibitors of Leishmania major promastigote growth | Leishmania major promastigotes, resazurin fluorescence viability | inhibition, % at 10 µM | 9% of 200,000 active; in the data active = inhibition above about 50%;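 also: promastigotes grown with compound for 44 hours at 28 °C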
WT yeast gro inh: growth inhibition of WT yeast, mitochondrial fusion screen. inhibition, % at 10 µM. 2.1% of 190,000 active. mitochondrial fusion phenotypic screen, WT strain. AID 1362; in the data active = inhibition above about 58%; tested in S. cerevisiae
Diaphorase inh: inhibits diaphorase or chemically oxidizes, flagging diaphorase assay artifacts | inhibition, % at 20 µM | diaphorase resazurin-to-resorufin fluorescence, NADH, 16 min; bacterial (C. kluyveri) enzyme, not human | 0.69% of 190,000 active;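 active = primary screen inhibition at 20 µM above a set limit, cut at about 50% in these data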
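Detection: fluorescence of resorufin formed from resazurin, Ex 544/Em 590 nm; test system: Clostridium kluyveri diaphorase enzyme; amount: 0.14 U/mL diaphorase, enzyme working solution; times: 16-min room-temperature incubation before reading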
ROMK mod: modulators of human ROMK potassium channel | P48048 | Tet-inducible ROMK, thallium flux fluorescence; actives lie on both sides | B-score at 10 µM | 2% of 130,000 active | AID 1918;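 active = signal ratio slope over the read window, or its plate-corrected B-score, at least 3 SD from the plate mean, either direction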;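 also: B-score of the F/F0 ratio slope over 7 to 12 s after thallium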
Target sequence (P48048 whole entry, looked up): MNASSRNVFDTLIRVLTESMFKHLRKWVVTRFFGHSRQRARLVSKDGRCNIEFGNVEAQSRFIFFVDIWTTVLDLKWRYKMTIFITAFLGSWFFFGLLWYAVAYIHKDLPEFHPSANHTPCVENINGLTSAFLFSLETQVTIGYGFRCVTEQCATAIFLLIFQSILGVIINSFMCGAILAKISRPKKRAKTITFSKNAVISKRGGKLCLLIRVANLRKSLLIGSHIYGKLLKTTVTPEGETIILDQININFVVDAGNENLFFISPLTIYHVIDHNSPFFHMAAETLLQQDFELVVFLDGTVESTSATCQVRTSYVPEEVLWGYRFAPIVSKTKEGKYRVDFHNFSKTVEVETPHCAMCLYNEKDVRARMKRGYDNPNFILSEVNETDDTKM
Numbers stand for hits; n = inactive; x = no result given.

SMILES | KCC2 mod | Diaph act CS | L major viab | WT yeast gro inh | Diaphorase inh | ROMK mod
CN1CCC(OC(=O)COc2ccccc2)CC1 | n | n | n | n | n | x
O=C(COc1nc2ccccc2nc1N1CCOCC1)Nc1ccc(S(=O)(=O)N2CCCC2)cc1 | n | n | 66.7 | n | n | x
CC1CCc2c(sc(NS(=O)(=O)c3ccccc3)c2C(=O)OC(C)C)C1 (stereo not given) | 10.2 | n | n | n | n | n
CCSc1nnc(C)c(=O)n1COC(=O)c1ccc(S(=O)(=O)N2CCCC2)cc1 | n | n | n | n | n | x
O=C(CCS(=O)(=O)Cc1ccc(Cl)cc1)NCCCN1CCOCC1 | n | n | 89 | n | n | n
O=C(CNC(=S)N(CCCN1CCOCC1)Cc1cccs1)N1CCCCCC1 | n | n | n | n | n | n
CCOC(=O)N1CCC(N2CCN(S(=O)(=O)c3ccc4ccccc4c3)CC2)CC1 | n | n | 97.6 | n | n | n
Cc1ccccc1NC(=S)N(Cc1cccs1)C1CCCCC1 | n | n | n | 67 | n | n
Cc1c(N2C(=O)C(=O)/C(=C(/O)c3ccc(Cl)cc3)C2c2ccccc2)c(=O)n(-c2ccccc2)n1C (stereo not given) | n | n | n | n | n | n
Cc1ccc(C(=O)N2CC(C)SC2=Nc2cccc(S(=O)(=O)N(C)C)c2)cc1 (stereo not given) | n | n | 95 | n | n | x
O=C(c1cccnc1)N1CCN(CCCc2ccccc2)CC1 | n | n | 80 | n | n | x
O=[N+]([O-])c1ccc(-c2ccc(S(=O)(=O)NCCN3CCCC3)cc2)cc1 | n | n | 80 | n | n | n
O=C(Cc1ccc(Cl)cc1)Nc1ccccc1Sc1ccccc1 | n | n | n | n | n | n
O=C1CCCCC1C(Nc1ccc(Cl)cc1)c1ccccc1 (stereo not given) | n | n | n | n | n | n
CCN(Cc1ccccc1)Cc1nnnn1Cc1ccccc1 | n | n | n | n | n | n
O=S(=O)(c1cccc(-c2nnc3n2CCCCC3)c1)N1CCCC1 | n | n | n | n | n | n
COc1ccc(C(=O)C[n+]2ccc(-c3nnc4n3CCC4)cc2)cc1 | n | n | n | n | n | n
COc1ccc(S(=O)(=O)NCC2CCCN(C(=O)c3cccnc3)C2)cc1 (stereo not given) | n | n | n | n | n | n
CC1=C(C(=O)OCC2CCCO2)C(c2ccc(C)o2)C2=C(CC(c3ccc(N(C)C)cc3)CC2=O)N1 (stereo not given) | n | n | 85 | n | n | n
COCCN1C(=O)c2ccc(C(=O)Nc3nccs3)cc2C1=O | n | n | n | n | n | n
CCc1ccc(OCC(=O)N/N=C(\C)c2ccccc2OC(F)F)cc1 | n | n | n | n | n | n
Cc1c(Br)cc(C(=O)OC2CCN(C)CC2)c(C)c1C | n | n | 86 | n | n | x
COCCN(C(=S)Nc1cc(C)cc(C)c1)C(C)c1ccco1 (stereo not given) | n | n | n | 61 | n | n
Cc1nnc(C)c2c(C)n(-c3ccccc3N)c(C)c12 | n | n | n | n | n | n
NS(=O)(=O)c1ccc(CCNC(=O)CSc2nnc3ccccn23)cc1 | n | n | n | n | n | n
SMILES | KCC2 mod | Diaph act CS | L major viab | WT yeast gro inh | Diaphorase inh | ROMK mod
CCCCN(CC)CCNC(=O)c1cc2c(=O)n(C)c3ccccc3c2n1C | x | n | 77 | n | n | x
O=C1CCC(=O)N1N1C(=O)C2C3c4ccccc4C(c4ccccc43)C2C1=O (stereo not given) | n | n | n | n | n | n
Cc1onc(-c2c(Cl)cccc2Cl)c1C(=O)c1c[nH]c(C(=O)NCCCN2CCOCC2)c1 | n | n | n | n | n | x
NS(=O)(=O)c1ccc(CCNCC(=O)N2CCC(Cc3ccccc3)CC2)cc1 | n | x | x | x | x | x
COc1ccc(/C=N/Nc2ccccc2)cc1Cn1nc(C)c([N+](=O)[O-])c1C | n | n | 77 | n | n | n
Oc1ccc(N=Nc2nc(-c3ccccc3)c(-c3ccccc3)[nH]2)cc1 | n | n | 96.1 | 92.3 | n | x
O=C(NCc1ccco1)/C(=C\c1cccs1)NC(=O)c1ccco1 | n | n | n | n | n | n
Cc1ccc2ccc(C(Nc3ccccn3)c3ccccc3)c(O)c2n1 (stereo not given) | n | n | 100 | n | n | x
O=C(C1=C[C@H](C2CC2)C[C@H](OCCCCO)O1)N1CCN(Cc2ccccc2)CC1 | n | n | n | n | n | x
CCOc1ccc(C(=O)NC(=S)Nc2ccc(N3CCCCC3)cc2)cc1[N+](=O)[O-] | n | n | 99 | n | n | x
CCCC(=O)Nc1nnc(SCC)s1 | n | n | 70 | n | n | n
Cc1nc(NCCCn2ccnc2)c2oc3ccccc3c2n1 | n | n | 88 | n | n | n
O=C1C(Cl)=C(NCCN2CCCCC2)C(=O)c2ccccc21 | n | n | 99.3 | n | n | n
Cc1cc(-c2ccccc2)n(-c2cc(N/N=C/c3ccccc3O)ncn2)n1 | n | n | 99.6 | n | n | n
COc1ccc(Nc2nc(Cl)nc(N3CCN(c4ccc(OC)cc4)CC3)n2)cc1 | n | n | 53 | n | n | n
Cc1ccc(C)c(OCCCCCn2ccnc2)c1 | x | n | 100 | n | n | x
CCSc1nnc(NC(=O)COc2ccc3ccccc3c2)s1 | n | n | n | 84 | n | x
O=C(NN(c1ccccc1)c1ccccc1)c1ccc([N+](=O)[O-])o1 | n | n | 85 | n | n | n
Brc1cccc(OCCCN2CCCCCC2)c1 | n | n | 96.0 | n | n | n
COc1ccc(-c2nnc(SC(C)C(=O)Nc3nccs3)n2Cc2ccccc2)cc1OC (stereo not given) | x | n | n | n | n | x
O=C(NNC(=O)c1ccc([N+](=O)[O-])o1)c1ccccc1 | n | n | 98 | n | n | x
COc1ccc(CN(C)c2nc(-c3cccnc3)nc3ccccc23)cc1OC | x | n | n | n | n | n
O=C(CCCN1C(=O)c2ccccc2C1=O)NCCCn1ccnc1 | n | n | n | n | n | n
COc1ccc2ccccc2c1CN1CCN(Cc2ccccc2)CC1 | n | n | 56 | n | n | x
S=C(NCc1cccc(Cl)c1)NC1CCCCC1 | n | n | n | 65.8 | n | n
SMILES | KCC2 mod | Diaph act CS | L major viab | WT yeast gro inh | Diaphorase inh | ROMK mod
Cc1cc(/C=C(\C#N)c2nc3ccccc3[nH]2)c(C)n1C | n | n | n | n | n | n
O=C(NC1CCCC1)c1nc2c(nnn2Cc2ccccc2Cl)c(=O)[nH]1 | n | n | n | n | n | n
Cn1c(=O)cc(OCCCC(=O)N2CCN(c3ccccc3)CC2)c2ccccc21 | x | n | n | 58 | n | n
COc1ccc(OC(=O)CCc2c[nH]c3ccccc23)cc1 | n | n | n | n | n | n
CCOC(=O)c1c(CSc2nc(C)cc(C)c2C#N)n(C)c2cc(Br)c(OC(C)=O)cc12 | n | n | 96 | n | n | x
COc1ccccc1NC(=O)CN1CCN(CC(=O)Nc2ccc(OCc3ccccc3)cc2)CC1 | x | n | n | 66 | n | n
CCCS(=O)(=O)c1c(S(=O)(=O)CCC)c2cnccn2c1C(=O)c1ccc(Cl)cc1 | n | n | n | n | n | n
CC(C)CNC(=O)c1ccccc1NC(=O)/C=C/c1cccc([N+](=O)[O-])c1 | n | n | 53 | n | n | n
Cc1cccc(S(=O)(=O)c2c(N)n(/N=C/c3ccccc3)c3nc4ccccc4nc23)c1 | n | n | n | n | n | n
N#CC1=C2SCC(O)(c3ccccc3)N2C(=O)CC1c1ccccc1F (stereo not given) | n | n | 99 | n | n | n
COc1ccc(NC(=O)c2nn(C)c(=O)c3ccccc23)cc1S(=O)(=O)Nc1ccccc1Cl | n | n | 60 | n | n | n
COc1ccc(C(=O)OCC(=O)c2c(N)n(C)c(=O)n(C)c2=O)cc1OC | n | n | n | n | n | n
